Data taken from ChEMBL document CHEMBL5385953, “Antiviral Rotenoids and Isoflavones Isolated from Millettia oblata ssp. teitensis” (J Nat Prod, 2024).
Active and inactive are the calls of the source. No cut-off for these calls is given here.

Tests used:
[1] = system: HEp-2; experiment: Cytotoxicity against human HEp-2 cells measured after 3 days by CellTiter 96 aqueous one solution assay (Rvb >100 microM); format: functional; conditions: HEp-2, 72 h, time 3 day
[2] = system: HEp-2; experiment: Cytostatic activity against human HEp-2 cells assessed as poor cell staining at 100 uM measured after 3 days by CellTiter 96 aqueous one solution assay; format: functional, cell-based; conditions: time 3.0 day
[3] = system: HEp-2; experiment: Cytostatic activity against human HEp-2 cells assessed as poor cell staining at 20 uM measured after 3 days by CellTiter 96 aqueous one solution assay; format: functional, cell-based; conditions: time 3.0 day
Outline: (§1)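 Compound-treated HEp-2 cells (grown in DMEM with 8% fetal calf serum and 292 μg/mL L-glutamine) were examined by microscopy alongside the tetrazolium viability assay. Cytostatic effects were scored as poor cell proliferation, altered cell shape or poor cell staining.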

[4] = Selectivity index, ratio of CC50 for human HEp-2 cells to IC50 for Human respiratory syncytial virus infected in human HEp-2 cells; format: toxicity, cell-based; conditions: read-out: Ratio CC50/IC50
[5] = system: HEp-2; experiment: Cytostatic activity against human HEp-2 cells assessed as poor cell staining at 4.0 to 100 uM measured after 3 days by CellTiter 96 aqueous one solution assay; format: functional, cell-based; conditions: dose 4-100 µM, time 3.0 day
[6] = system: HEp-2; experiment: Cytostatic activity against human HEp-2 cells assessed as poor cell staining at 4.0 uM measured after 3 days by CellTiter 96 aqueous one solution assay; format: functional, cell-based; conditions: time 3.0 day
[7] = system: HEp-2; experiment: Cytostatic activity against human HEp-2 cells assessed as poor cell proliferation at 100 uM measured after 3 days by CellTiter 96 aqueous one solution assay; format: functional, cell-based; conditions: time 3.0 day; outline: as §1
[8] = system: HEp-2; experiment: Cytostatic activity against human HEp-2 cells assessed as poor cell staining at 0.8 to 4.0 uM measured after 3 days by CellTiter 96 aqueous one solution assay; format: functional, cell-based; conditions: dose 0.8-4 µM, time 3.0 day; outline: as §1

| Structure (SMILES) | CC50 [1] [µM] | also measured |
| --- | --- | --- |
| CC(C)=CCOc1ccc(-c2coc3c4c(cc(O)c3c2=O)OC(C)(C)C=C4)cc1 | > 100 | Activity [2]: Active |
| COc1ccc2c(c1)O[C@@H]1COc3cc4c(cc3[C@]1(O)C2=O)OCO4 |  | Activity [3]: Active |
| COc1cc2c(cc1-c1coc3cc(O)ccc3c1=O)OCO2 [CUNEATIN] | > 100 |  |
| CC(C)=CCOc1ccc(-c2coc3c4c(ccc3c2=O)OC(C)(C)C=C4)cc1 | > 100 | selectivity ratio [4]: > 47.6; Activity [5]: Active |
| CC1(C)C=Cc2c(ccc3c(=O)c(-c4ccc5c(c4)OCO5)coc23)O1 | > 100 |  |
| COc1cc2c(cc1-c1coc3c4c(c(OC)cc3c1=O)OC(C)(C)C=C4)OCO2 [ICHTHYNONE] | 91 | Activity [3]: Active |
| COc1c(O[C@@H]2O[C@H](CO[C@H]3O[C@H](C)[C@@H](O)[C@H](O)[C@@H]3O)[C@@H](O[C@@H]3O[C@H](CO[C@H]4O[C@H](C)[C@@H](O)[C@H](O)[C@@H]4O)[C@@H](O)[C@H](O)[C@H]3O)[C@H](O)[C@H]2O)cc2c(=O)c(-c3ccc4c(c3)OCO4)coc2c1OC | > 100 |  |
| COc1ccc2c(c1)O[C@@H]1COc3cc(OC)c(OC)cc3[C@]1(O)C2=O |  | Activity [3]: Active |
| COc1ccc2c(=O)c(-c3cc(OC)c4c(c3OC)OCO4)coc2c1 | > 100 |  |
| COc1ccc2c(c1)O[C@@H]1COc3c(cc(OC)c4c3OCO4)[C@@H]1C2=O | > 100 |  |
| COc1cc2c(cc1OC)[C@@H]1C(=O)c3ccc4c(c3O[C@@H]1CO2)C=CC(C)(C)O4 [DEGUELIN] |  | Activity [6]: Active; selectivity ratio [4]: 61.6 |
| COc1ccc2c(c1)O[C@@H]1COc3cc4c(cc3[C@@H]1C2=O)OCO4 | > 100 |  |
| COc1ccc2c(=O)c(-c3cc4c(cc3OC)OCO4)coc2c1 |  | Activity [3]: Active |
| COc1cc2c(cc1OC)C(=O)[C@@]1(O)c3cc4c(cc3OC[C@H]1O2)OCO4 | > 100 |  |
| NC(=O)c1ncn([C@@H]2O[C@H](CO)[C@@H](O)[C@H]2O)n1 [RIBAVIRIN] | > 100 | Activity [7]: Active |
| COc1cc2c(cc1OC)[C@]1(O)C(=O)c3ccc4c(c3O[C@@H]1CO2)C=CC(C)(C)O4 |  | Activity [8]: Active |
